Laboratory results as given in ChEMBL document CHEMBL1152541, “Staurosporine tethered peptide ligands that target cAMP-dependent protein kinase (PKA): optimization and selectivity profiling” (Bioorg Med Chem, 2009).
Calls of active or inactive are those of the source. No cut-off for these calls is given here. *1 amine or outer side, *2 acyl side, *3 side chain or, on linkers, in order; H or OH if unused. Where a SMILES comes first, the peptide text is derived from it. Bridges are numbered along the chain shown (N, C = ends). [ ]: non-standard residue; d: D form. The star is where a group is joined. Staurosporine = CO[C@@H]1[C@H](N(C)*)C[C@H]2O[C@]1(C)n1c3ccccc3c3c4c(c5c6ccccc6n2c5c31)C(=O)NC4; Suc = O=C(CCC(=O)[*:2])[*:1]; Dap = NC[C@H](N)C(=O)O; βAla = NCCC(=O)O

Key:
[1] = target: T1, Serine/threonine-protein kinase Chk1 (Homo sapiens) (UniProt O14757); assay: Binding affinity to human CHEK1 at 500 nM by cell-based competition binding assay relative to control in presence of DTT
T1 sequence (whole entry): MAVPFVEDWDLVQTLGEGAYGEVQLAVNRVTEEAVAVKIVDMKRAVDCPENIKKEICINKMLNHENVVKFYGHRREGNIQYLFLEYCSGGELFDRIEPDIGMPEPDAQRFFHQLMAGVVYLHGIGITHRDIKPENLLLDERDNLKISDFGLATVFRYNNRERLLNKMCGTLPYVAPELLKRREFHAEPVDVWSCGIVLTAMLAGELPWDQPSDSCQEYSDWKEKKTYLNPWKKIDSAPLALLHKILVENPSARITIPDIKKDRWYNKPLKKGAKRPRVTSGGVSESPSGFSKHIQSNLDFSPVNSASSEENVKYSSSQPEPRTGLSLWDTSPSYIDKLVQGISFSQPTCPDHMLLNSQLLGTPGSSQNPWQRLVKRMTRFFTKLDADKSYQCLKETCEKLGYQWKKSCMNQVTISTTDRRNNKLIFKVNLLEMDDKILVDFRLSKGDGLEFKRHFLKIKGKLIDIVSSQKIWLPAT
Procedure, shortened: (§1)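 Commercial (Ambit) competitive kinase-binding panel of 90 kinases measured the binding profile. Run under reducing conditions of 7.5 mM DTT. Binding is expressed relative to control.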

[2] = target: Casein kinase I isoform delta (Homo sapiens) (UniProt P48730); assay: Binding affinity to human CSNK1D at 500 nM by cell-based competition binding assay relative to control in presence of DTT; procedure, shortened: as §1
[3] = target: Cyclin-dependent kinase 2 (Homo sapiens) (UniProt P24941); assay: Binding affinity to human CDK2 at 500 nM by cell-based competition binding assay relative to control in presence of DTT
Procedure, shortened: (§2)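 Kinase binding profiling ran on a commercial (Ambit) competitive binding screen against a panel of 90 kinases. The screen used reducing conditions with 7.5 mM DTT. To withstand the DTT, the bivalent ligand was tested as its amide isostere, with the disulfide replaced. A staurosporine derivative carrying a 3 β-alanine linker was run as the reference compound.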

[4] = target: Platelet-derived growth factor receptor beta (Homo sapiens) (UniProt P09619); assay: Binding affinity to human PDGFRbeta at 500 nM by cell-based competition binding assay relative to control in presence of DTT
[5] = target: Fibroblast growth factor receptor 3 (Homo sapiens) (UniProt P22607); assay: Binding affinity to human FGFR3 at 500 nM by cell-based competition binding assay relative to control in presence of DTT; procedure, shortened: as §1
[6] = target: Insulin receptor (Homo sapiens) (UniProt P06213); assay: Binding affinity to human INSR at 500 nM by cell-based competition binding assay relative to control in presence of DTT
Procedure, shortened: (§3)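 Competition binding screen (Ambit) across a panel of 90 kinases, scoring test ligand displacement of each kinase's binding relative to control. The screen ran under reducing conditions with 7.5 mM DTT.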

[7] = target: Tyrosine-protein kinase JAK2 (Homo sapiens) (UniProt O60674); assay: Binding affinity to human JAK2 kinase domain 2 at 500 nM by cell-based competition binding assay relative to control in presence of DTT; procedure, shortened: as §3
[8] = target: Mitogen-activated protein kinase kinase kinase 4 (Homo sapiens) (UniProt Q9Y6R4); assay: Binding affinity to human MAP3K4 at 500 nM by cell-based competition binding assay relative to control in presence of DTT; procedure, shortened: as §3
[9] = target: MAP kinase-interacting serine/threonine-protein kinase 1 (Homo sapiens) (UniProt Q9BUB5); assay: Binding affinity to human MKNK1 at 500 nM by cell-based competition binding assay relative to control in presence of DTT
[10] = target: Cyclin-dependent kinase 16 (Homo sapiens) (UniProt Q00536); assay: Binding affinity to human PCTK1 at 500 nM by cell-based competition binding assay relative to control in presence of DTT
[11] = test system: Epidermal growth factor receptor (Homo sapiens), P00533 [L858R]; assay: Binding affinity to human EGFR L858R mutant at 200 nM by cell-based competition binding assay relative to control in presence of DTT; procedure, shortened: as §1
[12] = target: Receptor tyrosine-protein kinase erbB-2 (Homo sapiens) (UniProt P04626); assay: Binding affinity to human ERBB2 at 200 nM by cell-based competition binding assay relative to control in presence of DTT; procedure, shortened: as §1
[13] = target: Phosphatidylinositol 4,5-bisphosphate 3-kinase catalytic subunit gamma isoform (Homo sapiens) (UniProt P48736); assay: Binding affinity to human PIK3Cgamma at 200 nM by cell-based competition binding assay relative to control in presence of DTT
[14] = Inhibition of PKA assessed as [gamma-32P]ATP labeling of kemptide at 33 to 100 nM by liquid scintillation counting in presence of DTT
[15] = test system: Tyrosine-protein kinase ABL1 (Homo sapiens), P00519 [E255K]; assay: Binding affinity to human ABL1 E255K mutant at 200 nM by cell-based competition binding assay relative to control in presence of DTT; procedure, shortened: as §2
[16] = target: Tyrosine-protein kinase receptor UFO (Homo sapiens) (UniProt P30530); assay: Binding affinity to human AXL at 200 nM by cell-based competition binding assay relative to control in presence of DTT; procedure, shortened: as §2
[17] = target: Cyclin-dependent kinase 2 (Homo sapiens) (UniProt P24941); assay: Binding affinity to human CDK2 at 200 nM by cell-based competition binding assay relative to control in presence of DTT; procedure, shortened: as §2
[18] = target: Casein kinase I isoform gamma-2 (Homo sapiens) (UniProt P78368); assay: Binding affinity to human CSNK1G2 at 200 nM by cell-based competition binding assay relative to control in presence of DTT; procedure, shortened: as §1
[19] = target: MAP kinase-interacting serine/threonine-protein kinase 1 (Homo sapiens) (UniProt Q9BUB5); assay: Binding affinity to human MKNK1 at 50 nM by cell-based competition binding assay relative to control in presence of DTT
[20] = target: Serine/threonine-protein kinase PLK1 (Homo sapiens) (UniProt P53350); assay: Binding affinity to human PLK1 at 50 nM by cell-based competition binding assay relative to control in presence of DTT
[21] = target: Receptor tyrosine-protein kinase erbB-4 (Homo sapiens) (UniProt Q15303); assay: Binding affinity to human ERBB4 at 50 nM by cell-based competition binding assay relative to control in presence of DTT; procedure, shortened: as §1
Sequence of Receptor tyrosine-protein kinase erbB-4 (Homo sapiens) (Q15303 whole entry): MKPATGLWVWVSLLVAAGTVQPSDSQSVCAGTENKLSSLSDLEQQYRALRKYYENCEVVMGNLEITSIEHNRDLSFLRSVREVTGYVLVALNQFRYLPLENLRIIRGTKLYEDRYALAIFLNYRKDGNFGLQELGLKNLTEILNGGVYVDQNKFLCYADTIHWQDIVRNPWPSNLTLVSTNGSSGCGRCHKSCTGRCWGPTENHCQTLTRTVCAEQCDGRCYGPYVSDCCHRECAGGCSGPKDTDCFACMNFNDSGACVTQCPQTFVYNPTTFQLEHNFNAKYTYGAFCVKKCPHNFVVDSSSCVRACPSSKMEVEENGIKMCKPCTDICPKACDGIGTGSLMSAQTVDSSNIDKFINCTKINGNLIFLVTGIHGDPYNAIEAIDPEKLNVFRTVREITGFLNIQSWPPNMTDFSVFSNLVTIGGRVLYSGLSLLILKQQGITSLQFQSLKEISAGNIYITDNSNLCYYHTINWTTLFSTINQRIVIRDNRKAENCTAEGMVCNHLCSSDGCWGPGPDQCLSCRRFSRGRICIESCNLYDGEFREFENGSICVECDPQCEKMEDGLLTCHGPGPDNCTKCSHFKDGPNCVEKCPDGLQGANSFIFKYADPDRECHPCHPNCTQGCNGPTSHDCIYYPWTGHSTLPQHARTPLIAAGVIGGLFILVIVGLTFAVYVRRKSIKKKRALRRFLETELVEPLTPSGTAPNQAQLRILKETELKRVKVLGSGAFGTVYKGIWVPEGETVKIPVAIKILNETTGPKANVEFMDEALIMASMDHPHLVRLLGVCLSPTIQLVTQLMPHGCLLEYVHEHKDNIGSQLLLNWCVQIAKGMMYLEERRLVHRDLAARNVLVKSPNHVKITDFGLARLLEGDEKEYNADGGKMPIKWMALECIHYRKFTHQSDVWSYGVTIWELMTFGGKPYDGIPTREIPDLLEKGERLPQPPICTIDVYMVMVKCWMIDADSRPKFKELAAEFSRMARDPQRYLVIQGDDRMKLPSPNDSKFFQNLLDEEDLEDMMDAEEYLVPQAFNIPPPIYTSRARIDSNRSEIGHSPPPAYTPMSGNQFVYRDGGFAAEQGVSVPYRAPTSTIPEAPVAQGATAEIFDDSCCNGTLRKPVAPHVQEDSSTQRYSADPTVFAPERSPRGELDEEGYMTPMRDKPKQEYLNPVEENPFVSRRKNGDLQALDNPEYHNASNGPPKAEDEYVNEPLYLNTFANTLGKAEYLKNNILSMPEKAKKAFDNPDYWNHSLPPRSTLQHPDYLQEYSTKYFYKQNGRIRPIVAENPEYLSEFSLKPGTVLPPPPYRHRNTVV

Sequence of MAP kinase-interacting serine/threonine-protein kinase 1 (Homo sapiens) (Q9BUB5 whole entry, looked up): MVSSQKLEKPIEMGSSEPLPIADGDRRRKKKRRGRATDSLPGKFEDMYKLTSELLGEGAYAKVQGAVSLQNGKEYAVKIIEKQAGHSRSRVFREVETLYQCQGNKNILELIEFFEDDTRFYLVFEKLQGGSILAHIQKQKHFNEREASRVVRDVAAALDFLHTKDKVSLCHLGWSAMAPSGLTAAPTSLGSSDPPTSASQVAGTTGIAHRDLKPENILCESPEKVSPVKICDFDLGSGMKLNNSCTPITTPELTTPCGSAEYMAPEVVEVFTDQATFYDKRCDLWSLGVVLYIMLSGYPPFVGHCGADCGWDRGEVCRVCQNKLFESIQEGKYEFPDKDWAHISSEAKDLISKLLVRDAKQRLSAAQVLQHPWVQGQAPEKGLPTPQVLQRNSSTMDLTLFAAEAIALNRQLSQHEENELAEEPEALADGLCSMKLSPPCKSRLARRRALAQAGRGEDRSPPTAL
Sequence of Casein kinase I isoform delta (Homo sapiens) (P48730 whole entry, looked up, canonical isoform): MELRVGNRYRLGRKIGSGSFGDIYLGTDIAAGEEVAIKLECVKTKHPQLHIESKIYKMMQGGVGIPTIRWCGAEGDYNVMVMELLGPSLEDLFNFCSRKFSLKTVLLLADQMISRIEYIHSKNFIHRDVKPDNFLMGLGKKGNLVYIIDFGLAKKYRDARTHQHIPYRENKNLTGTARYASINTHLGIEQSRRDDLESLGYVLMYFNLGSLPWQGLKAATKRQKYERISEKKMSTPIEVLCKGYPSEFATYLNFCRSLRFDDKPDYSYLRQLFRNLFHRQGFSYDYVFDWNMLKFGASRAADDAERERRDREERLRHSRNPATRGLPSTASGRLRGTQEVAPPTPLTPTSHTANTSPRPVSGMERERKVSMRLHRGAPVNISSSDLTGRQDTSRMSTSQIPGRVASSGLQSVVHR
Sequence of Tyrosine-protein kinase ABL1 (Homo sapiens), P00519 [E255K] (P00519 whole entry E255K): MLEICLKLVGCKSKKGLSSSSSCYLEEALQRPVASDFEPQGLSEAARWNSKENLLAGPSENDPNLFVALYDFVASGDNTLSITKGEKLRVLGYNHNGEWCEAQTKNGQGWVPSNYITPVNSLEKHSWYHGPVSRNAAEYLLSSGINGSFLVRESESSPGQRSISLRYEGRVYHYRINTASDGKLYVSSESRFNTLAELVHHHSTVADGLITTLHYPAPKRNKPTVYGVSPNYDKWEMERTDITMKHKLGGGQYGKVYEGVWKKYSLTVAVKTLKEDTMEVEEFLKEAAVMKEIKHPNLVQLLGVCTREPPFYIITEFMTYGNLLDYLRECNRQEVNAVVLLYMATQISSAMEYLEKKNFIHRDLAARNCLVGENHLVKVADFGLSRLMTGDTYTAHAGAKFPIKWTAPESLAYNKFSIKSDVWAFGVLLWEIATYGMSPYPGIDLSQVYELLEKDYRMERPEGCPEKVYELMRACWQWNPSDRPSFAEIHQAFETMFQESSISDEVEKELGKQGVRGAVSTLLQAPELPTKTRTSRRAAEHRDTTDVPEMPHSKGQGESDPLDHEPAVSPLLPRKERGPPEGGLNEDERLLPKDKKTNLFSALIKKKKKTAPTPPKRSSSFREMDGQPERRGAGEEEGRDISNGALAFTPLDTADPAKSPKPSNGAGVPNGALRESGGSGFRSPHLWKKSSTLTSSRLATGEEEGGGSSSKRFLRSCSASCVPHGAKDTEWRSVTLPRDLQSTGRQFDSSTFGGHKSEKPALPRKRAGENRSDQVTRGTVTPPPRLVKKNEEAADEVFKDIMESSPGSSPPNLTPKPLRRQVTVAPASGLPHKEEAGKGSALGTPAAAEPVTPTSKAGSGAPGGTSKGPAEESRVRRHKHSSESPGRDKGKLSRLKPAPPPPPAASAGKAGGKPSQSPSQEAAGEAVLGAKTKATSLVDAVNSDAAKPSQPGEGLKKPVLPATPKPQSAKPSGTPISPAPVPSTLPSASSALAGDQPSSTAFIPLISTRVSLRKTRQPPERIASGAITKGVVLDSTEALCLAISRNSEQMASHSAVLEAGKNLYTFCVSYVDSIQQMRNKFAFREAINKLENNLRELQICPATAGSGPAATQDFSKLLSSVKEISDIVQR
Sequence of Casein kinase I isoform gamma-2 (Homo sapiens) (P78368 whole entry, looked up, canonical isoform): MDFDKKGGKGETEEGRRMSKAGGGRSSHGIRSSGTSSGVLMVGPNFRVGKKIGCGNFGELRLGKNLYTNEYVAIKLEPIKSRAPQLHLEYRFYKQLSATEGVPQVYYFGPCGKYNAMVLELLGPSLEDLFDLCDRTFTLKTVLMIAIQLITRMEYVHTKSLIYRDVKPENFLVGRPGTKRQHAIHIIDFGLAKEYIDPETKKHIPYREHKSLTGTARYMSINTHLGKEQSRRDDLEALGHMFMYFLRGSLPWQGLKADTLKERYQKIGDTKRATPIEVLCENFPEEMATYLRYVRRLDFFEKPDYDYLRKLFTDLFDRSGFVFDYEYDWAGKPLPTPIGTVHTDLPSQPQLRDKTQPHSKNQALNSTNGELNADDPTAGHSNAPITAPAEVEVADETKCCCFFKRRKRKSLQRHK
Sequence of Tyrosine-protein kinase JAK2 (Homo sapiens) (O60674 whole entry, the tested form may be a part): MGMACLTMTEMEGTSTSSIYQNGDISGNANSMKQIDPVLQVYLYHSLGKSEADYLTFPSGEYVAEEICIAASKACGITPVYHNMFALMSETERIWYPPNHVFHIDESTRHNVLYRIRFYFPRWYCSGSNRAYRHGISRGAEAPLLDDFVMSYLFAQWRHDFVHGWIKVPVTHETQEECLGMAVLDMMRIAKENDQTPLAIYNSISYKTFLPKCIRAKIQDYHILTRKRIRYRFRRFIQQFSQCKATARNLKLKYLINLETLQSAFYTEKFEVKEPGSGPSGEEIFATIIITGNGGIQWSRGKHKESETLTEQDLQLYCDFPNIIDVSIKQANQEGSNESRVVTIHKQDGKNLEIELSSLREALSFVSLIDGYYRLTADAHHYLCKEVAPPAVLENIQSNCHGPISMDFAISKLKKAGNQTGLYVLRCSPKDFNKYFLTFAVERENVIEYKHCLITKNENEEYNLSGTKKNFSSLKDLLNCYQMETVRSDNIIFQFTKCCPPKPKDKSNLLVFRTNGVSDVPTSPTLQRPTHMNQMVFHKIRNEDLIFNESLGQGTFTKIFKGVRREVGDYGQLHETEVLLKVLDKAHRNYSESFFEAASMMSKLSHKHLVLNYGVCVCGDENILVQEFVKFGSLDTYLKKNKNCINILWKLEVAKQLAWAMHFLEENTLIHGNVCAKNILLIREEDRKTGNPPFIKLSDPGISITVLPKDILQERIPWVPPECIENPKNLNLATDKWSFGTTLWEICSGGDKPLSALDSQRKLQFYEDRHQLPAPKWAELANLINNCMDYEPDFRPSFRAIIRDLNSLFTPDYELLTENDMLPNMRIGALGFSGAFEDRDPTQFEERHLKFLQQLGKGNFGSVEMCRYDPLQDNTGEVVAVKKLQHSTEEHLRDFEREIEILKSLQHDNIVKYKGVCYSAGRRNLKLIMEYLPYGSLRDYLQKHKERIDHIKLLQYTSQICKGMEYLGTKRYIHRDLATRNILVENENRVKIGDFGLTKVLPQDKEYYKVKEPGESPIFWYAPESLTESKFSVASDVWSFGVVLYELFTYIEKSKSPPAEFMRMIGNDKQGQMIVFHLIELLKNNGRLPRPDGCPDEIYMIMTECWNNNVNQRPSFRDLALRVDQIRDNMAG

SMILES: CO[C@@H]1[C@H](N(C)C(=O)CCC(=O)NCCC(=O)NCCC(=O)NCCC(N)=O)C[C@H]2O[C@]1(C)n1c3ccccc3c3c4c(c5c6ccccc6n2c5c31)C(=O)NC4
- Activity [1]: 54%
- Activity [2]: 89%
- Activity [3]: 69%
- Activity [4]: 0.05%
- Activity [5]: 43%
- Activity [6]: 55%
- Activity [7]: 2.4%
- Activity [8]: 95%
- Activity [9]: 82%
- Activity [10]: 75%

SMILES: CO[C@@H]1[C@H](N(C)C(=O)CCC(=O)NCCC(=O)NCCC(=O)NCCC(=O)NCCC(=O)NCCC(=O)NCCC(=O)NCCC(=O)N[C@H]2CSSC[C@@H](C(=O)NCC(N)=O)NC(=O)CNC(=O)[C@H](Cc3ccccc3)NC(=O)[C@H](C(C)C)NC(=O)[C@H](CCCNC(=N)N)NC(=O)[C@H](Cc3ccccc3)NC(=O)[C@H](C(C)C)NC2=O)C[C@H]2O[C@]1(C)n1c3ccccc3c3c4c(c5c6ccccc6n2c5c31)C(=O)NC4 ({Staurosporine-Suc-βAla-βAla-βAla-βAla-βAla-βAla-βAla}-CVFRVFGCG-NH2; disulfide 1-8)
- Activity [11]: 86%
- Activity [12]: 100%
- Activity [13]: 100%
- inhibition [14]: inactive
- Activity [15]: 100%
- Activity [16]: 58%
- Activity [17]: 100%
- Activity [18]: 100%

SMILES: CO[C@@H]1[C@H](N(C)C(=O)CCC(=O)NCCC(=O)NCCC(=O)NCCC(=O)NCCC(=O)NCCC(=O)NCCC(=O)NCCC(=O)N[C@H]2CNC(=O)C[C@@H](C(N)=O)NC(=O)CNC(=O)[C@H](Cc3ccccc3)NC(=O)[C@H](C(C)C)NC(=O)[C@H](CCCNC(=N)N)NC(=O)[C@H](Cc3ccccc3)NC(=O)[C@H](C(C)C)NC2=O)C[C@H]2O[C@]1(C)n1c3ccccc3c3c4c(c5c6ccccc6n2c5c31)C(=O)NC4 ({Staurosporine-Suc-βAla-βAla-βAla-βAla-βAla-βAla-βAla}-[Dap]VFRVFGD-NH2; lactam 1-8)
- Activity [19]: 100%
- Activity [20]: 100%
- Activity [21]: 100%
- inhibition [14]: Active
